Structures are written as SMILES.

Data set [1] is described as follows: Antiinflammatory activity in human BEAS2B cells assessed as inhibition of IL4-induced eotaxin production at 25 uM after 48 hrs by ELISA treated 2 hrs before IL4 challenge. The format is functional, BEAS-2B. An outline of the steps: (§1)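 BEAS-2B cells in RPMI-1640 with 10% FBS at 37 °C, 5% CO2, plated at 5 × 10^5/mL, switched to serum-free RPMI at 80% confluence. Pretreated 2 h with compound (1.0–25.0 μM), then IL-4 (20 ng/mL) alone. Supernatant eotaxin measured by sandwich ELISA after 48 h. Values are the mean of three experiments.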
(In general: An ELISA detects its analyte on a solid surface through an enzyme-linked reagent.)

Data set [2] can be described thus: Cytotoxicity against human BEAS2B cells at 25 uM after 48 hrs by MTT assay. The format is cell-based. The note with it: beas-2b. An outline of the steps: (§2)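 BEAS-2B viability by MTT after 48 h exposure to compound, with or without IL-4.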
On the technique in general: Tetrazolium dyes change colour on reduction, which living cells bring about.

The subject of data set [3] is BEAS-2B. The experiment in a line: Antiinflammatory activity in human BEAS2B cells assessed as inhibition of IL4-induced eotaxin production after 48 hrs by ELISA treated 2 hrs before IL4 challenge. Format: functional, cell-based. An outline of the steps:
as §1

Data set [4] can be described thus: Cytotoxicity against human BEAS2B cells at 25 uM after 48 hrs by MTT assay in the presence of IL4. The format is cell-based. The note with it: beas-2b. An outline of the steps:
as §2

In data set [5] the test system is BEAS-2B. The experiment in a line: Antiinflammatory activity in human BEAS2B cells assessed as inhibition of IL4 and TNF-alpha-induced eotaxin production after 48 hrs by ELISA treated 2 hrs before IL4 challenge. The format is functional, cell-based.
The nature of data set [6]: Antiinflammatory activity in human BEAS2B cells assessed as reduction in IL4 and TNF-alpha-induced eotaxin production at 25 uM after 48 hrs by ELISA treated 2 hrs before IL4 challenge (RVb=456.2 pg/ml).

As to `COc1ccc(C[C@@H]2COc3c(OC)c(O)c(C)c(O)c3C2=O)c(O)c1O` [OPHIOPOGONANONE G], the Activity in data set [1] was 30.8 pg/mL; in data set [2], “Non-toxic”; in the data set with BEAS-2B [3] it was “Dose-dependent effect”; in data set [4], “Non-toxic”.
With `Cc1c(O)c2c(c(C=O)c1O[C@@H]1O[C@H](CO)[C@@H](O)[C@H](O)[C@H]1O)OC[C@@H](Cc1ccc3c(c1)OCO3)C2=O` [OPHIOPOGOSIDE A], the Activity in data set [1] is 28.5 pg/mL; in data set [2], “Non-toxic”; in the data set with BEAS-2B [3], “Dose-dependent effect”; in the data set on BEAS-2B [5], “Dose-dependent effect”; in data set [4], “Non-toxic”.
Turning to `COc1c(C)c(O[C@@H]2O[C@H](CO)[C@@H](O)[C@H](O)[C@H]2O)c(C=O)c2c1C(=O)[C@H](Cc1ccc3c(c1)OCO3)CO2` [OPHIOPOGOSIDE B], the Activity in data set [1] is 25.5 pg/mL; in data set [2], “Non-toxic”; in the data set on BEAS-2B [3], “Dose-dependent effect”; in data set [4], “Non-toxic”.
For `COc1ccc2ccc(=O)oc2c1CC=C(C)C` [OSTHOLE], the Activity in data set [6] worked out at 80.5 pg/mL.

The values are drawn from ChEMBL document CHEMBL1156215, “Homoisoflavonoid derivatives from the roots of Ophiopogon japonicus and their in vitro anti-inflammation activity” (Bioorg Med Chem Lett, 2010).
